Bioassay records from PubChem BioAssay.
Glyco luc inh – blocks N-linked glycosylation in D54 reporter cells | D54 ERlucT glycosylation luciferase reporter, 24 h; percent of 100 nM tunicamycin response | AID 588692 | 360,000 tested, 0.23% active | reporter increase, % at 12.5 µM;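 active = mean luciferase reporter signal, scaled so untreated is 0 and the glycosylation-blocking control 100, at or above a set limit in every replicate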;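 also: luciferase carries N-glycosylation sites so blocking glycosylation raises the light; 0% = median of neutral control wells and 100% = median of 100 nM tunicamycin wells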
T cell HTS – T cell immune modulators affecting CD8 T cell-vesicle binding; 330,000 tested, 0.068% active; response (vesicle binding), % at 7 µM; 2C CD8+ T cell-vesicle binding, flow cytometry; hits give low values;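 active = response, share of CD8 T cells binding vesicles, and their 90th percentile fluorescence all below set limits, cut at about 80% in these data, passing the limit was not always enough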;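 also: values below 100% mean blocked vesicle binding to the CD8+ T cells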
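incubation = binding step 1.5 h, 37 °C, antibody labelling 20 min, ice | test system = 2C mouse CD8+ T cells | read-out basis = percent CD8+ FL2 mean versus row control | controls = Peptide-free naked vesicles (low) and QL9 vesicles with 0.7% DMSO vehicle (high) | detection = flow cytometry of vesicle-bound cells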
ALR H2O2 inh – blocks human ALR sulfhydryl oxidase activity; P55789; purified ALR, DTT oxidation, H2O2 HRP-luminol luminescence; inhibition, % (no concentration beside the values); 290,000 tested, 3.8% active; AID 485317;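 active = mean replicate inhibition above about 79%, with every replicate also reaching it, limit read from the data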
Target sequence (P55789 whole entry, looked up): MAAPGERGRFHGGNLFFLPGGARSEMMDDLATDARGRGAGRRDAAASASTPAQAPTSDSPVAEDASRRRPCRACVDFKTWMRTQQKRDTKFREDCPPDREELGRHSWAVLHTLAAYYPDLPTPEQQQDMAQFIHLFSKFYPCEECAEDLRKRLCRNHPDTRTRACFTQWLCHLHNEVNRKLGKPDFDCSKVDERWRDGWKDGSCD
The depositor's hits bear a star. Many of the other results were omitted from the sample, so hits are more common in it than they were.

`COC(=O)c1nnn(-c2nonc2N)c1CN1CCc2ccccc21` gave Glyco luc inh 12.8, T cell HTS 398.5 and ALR H2O2 inh 97.6*.
Screening COc1cc(N=C2C(=O)N3c4c(cccc42)C(C)=CC3(C)C)cc(OC)c1 returned Glyco luc inh 3.0, T cell HTS 349.6 and ALR H2O2 inh 23.9.
For O=C(CCn1c(=S)oc2ccccc21)N1CCN(c2ccc(F)cc2)CC1 the results were Glyco luc inh 0.6, T cell HTS 66.6 and ALR H2O2 inh 32.6.
Screening Cc1ccn2cc(-c3cccc(NS(C)(=O)=O)c3)nc2c1 returned Glyco luc inh 0.6, T cell HTS 226.2 and ALR H2O2 inh 97.0*.
Screening COc1cccc(CN(C)C(=O)c2csc3c2CCCC3)c1OC returned Glyco luc inh -0.1, T cell HTS 444.7 and ALR H2O2 inh -3.5.
Screening FC(F)(F)c1ccc(Cl)c(-n2c(-c3cc(-c4ccco4)[nH]n3)n[nH]c2=S)c1 returned Glyco luc inh 6.4, T cell HTS 354.0 and ALR H2O2 inh 45.0.
For O=C(c1ccc(Cl)cc1)C(CN1CCCCC1)c1ccccc1 (stereo not given) the results were Glyco luc inh 15.8, T cell HTS 174.8 and ALR H2O2 inh 96.8*.
Cc1noc(C)c1C(=O)N1CCCC(C)(C(=O)NS(=O)(=O)C2CC2)C1 (stereo not given) was read as Glyco luc inh 2.3.
Screening CN(C)c1cccc(C(=O)NC2CCCCCC2)c1 returned Glyco luc inh -4.0, T cell HTS 197.2 and ALR H2O2 inh 94.2*.
COc1cc(/C=N/NC(=O)CSc2nc3ccccc3n2C)cc(OC)c1OC was read as Glyco luc inh 1.2, T cell HTS 365.5 and ALR H2O2 inh 16.9.
Cc1nccn1CCCNC(=O)c1nc(Cn2cc([N+](=O)[O-])cn2)no1 was read as Glyco luc inh 0.3, T cell HTS 185.1 and ALR H2O2 inh -10.5.
For Cn1c(=O)n(C)c2cc(NS(=O)(=O)c3ccc4c(c3)CCCC4)ccc21 the results were Glyco luc inh 37.5*, T cell HTS 345.3 and ALR H2O2 inh -22.7.
For O=C(N/N=C/c1ccc(O)cc1)c1cccc(C(F)(F)F)c1 the results were Glyco luc inh -1.0, T cell HTS inactive and ALR H2O2 inh 97.8*.
For COc1ccc(C2N=C(c3ccccc3)NO2)cc1OC (stereo not given) the results were Glyco luc inh -2.0, T cell HTS 336.6 and ALR H2O2 inh -16.1.
For O=C(CN1C(=O)c2ccccc2S1(=O)=O)c1ccc(O)c(O)c1 the results were Glyco luc inh -11.0, T cell HTS 631.3 and ALR H2O2 inh inconclusive.
Screening COc1cc(NC(=O)CSc2ccccc2)c(C(=O)O)cc1OC returned Glyco luc inh -0.9, T cell HTS 450.0 and ALR H2O2 inh -0.5.
`CCC(NC(=O)NCc1ccccc1)(C(F)(F)F)C(F)(F)F` gave Glyco luc inh 0.3, T cell HTS 317.9 and ALR H2O2 inh -0.2.
`CCC(C)Sc1cc(C)c(C#N)c2nc3ccccc3n12` (stereo not given) gave Glyco luc inh -0.4 and T cell HTS 249.4.
O=C(Cn1cnc2c(NC(=O)OCc3ccccc3)ncnc21)NCCN1CCOCC1 was read as Glyco luc inh 1.7, T cell HTS 271.1 and ALR H2O2 inh 0.2.
CN1CCCN(c2cc(-c3ccc4ccccc4c3)nc3ccnn23)CC1 was read as Glyco luc inh -1.8.
For CC(=O)N1Cc2cc(N)ccc2Oc2ccccc21 the results were Glyco luc inh -1.2, T cell HTS 95.8 and ALR H2O2 inh 88.7*.
Screening C/C(=N\NC(=S)Nc1c(C)cccc1C)c1ccc(O)cc1 returned Glyco luc inh 1.0, T cell HTS 199.8 and ALR H2O2 inh 87.3*.
Screening Cc1nc2ccc(-c3nc4ccc(N)cc4[nH]3)cc2[nH]1 returned Glyco luc inh -5.1, T cell HTS 210.6 and ALR H2O2 inh 99.5*.
Screening CCOc1ccc(N2C(=O)CN(C)C2=S)cc1 returned Glyco luc inh -0.3, T cell HTS 121.2 and ALR H2O2 inh -16.4.
COc1ccc(/C=C(/C#N)C(=O)Nc2ccc(O)cc2)cc1C(=O)O was read as Glyco luc inh 1.6, T cell HTS 355.8 and ALR H2O2 inh 99.0*.
For CC(C)c1ccc(NC2CCCN(C(=O)CCN3CCCCC3=O)C2)cc1 (stereo not given) the results were Glyco luc inh -0.8, T cell HTS 197.2 and ALR H2O2 inh 97.5*.
Screening Clc1ccc2[nH]c3c(NCCCN4CCOCC4)ncnc3c2c1 returned Glyco luc inh -2.5, T cell HTS 378.0 and ALR H2O2 inh -9.2.
Cc1cc(C)c2c(c1)/C(=N/NC(=O)c1cc(C)oc1C)CCC2 was read as Glyco luc inh 2.3, T cell HTS 173.8 and ALR H2O2 inh -10.6.
COc1cc(C(=O)N[C@@H](Cc2c[nH]c3ccccc23)C(=O)O)cc(OC)c1OC was read as Glyco luc inh 0.2 and T cell HTS 270.8.
CCc1nnc(NC(=O)CCC(=O)Nc2ccc(Cl)cc2)s1 was read as Glyco luc inh 1.7, T cell HTS 357.6 and ALR H2O2 inh -17.6.
Screening O=c1c(C(c2ccc(Br)cc2)c2c(O)nc3n(c2=O)CCS3)c(O)nc2n1CCS2 returned Glyco luc inh 0.9, T cell HTS 184.2 and ALR H2O2 inh 52.1.
For O=c1cc(CN2CCOCC2)c2ccc(O)c(O)c2o1 the results were Glyco luc inh -1.3, T cell HTS 188.3 and ALR H2O2 inh 99.3*.
COCCN(C(=O)C(=O)NC1CCCC1)C(C(=O)NC1CCCC1)c1ccccc1F (stereo not given) was read as Glyco luc inh -0.7, T cell HTS 319.0 and ALR H2O2 inh -10.6.
Screening CCS(=O)(=O)Nc1ccc(-c2cc(-c3ccccc3)c3cc(C)ccc3n2)cc1 returned Glyco luc inh -3.4, T cell HTS 310.4 and ALR H2O2 inh 89.2*.
`Cc1ccc(/C=N/NC(=O)NC2CCCCC2)o1` gave Glyco luc inh 0.8, T cell HTS 415.3 and ALR H2O2 inh -2.2.
CCN(CC(=O)Nc1ccc(NC(C)=O)cc1)C(=O)CSc1ncnc2sc(C)c(C)c12 was read as Glyco luc inh 1.5, T cell HTS 354.9 and ALR H2O2 inh 43.8.
Screening O=c1[nH][nH]c(C(F)(F)F)c1C=Nc1ccccc1 returned Glyco luc inh 3.1, T cell HTS 509.2 and ALR H2O2 inh 3.5.
O=C(CNC(=O)c1ccccc1Cl)N/N=C/c1ccc2c(c1)OCO2 was read as Glyco luc inh 8.3, T cell HTS 171.1 and ALR H2O2 inh -11.2.
Screening S=C1Nc2ccccc2CS1 returned Glyco luc inh 1.0.
CCC(C)[C@H](NC(=O)N1CC(=O)Nc2ccccc21)C(=O)N[C@@H](C(=O)O)c1ccccc1 (stereo not given in full) was read as Glyco luc inh 1.4, T cell HTS 346.1 and ALR H2O2 inh -6.3.
For CCN(C(=O)COC(=O)c1ccccc1NCCO)c1cccc2ccccc12 the results were Glyco luc inh 0.9 and T cell HTS 288.2.
O=C(c1ccc(F)cc1Cl)N1CCN(CCc2ccccc2)CC1 was read as Glyco luc inh -3.1, T cell HTS 123.4 and ALR H2O2 inh 0.9.
